Assay outcomes deposited in PubChem by Broad Institute.
FN deposition inh = fibronectin deposition inhibition. AH1F fibroblasts, Alexa488-fibronectin deposition fluorescence, overnight. inhibition, % at 12.6 µM. hit rate 0.086% among 350,000. AID 743247;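 active = mean inhibition across replicates of 30% or more, regardless of how many single replicates reach that level; inconclusive = mean under 30% yet at least half of replicates reach 30%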;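 note: positive control wells lacked labelled fibronectin entirely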
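Material: AH1F fibroblasts assembling fluorescent fibronectin matrix; amount: 10000 AH1F cells/well; medium: DMEM, 2% serum; reagent: Alexa488-fibronectin, 24 nM final in well; dosing: single compound dose, delivered by pin transfer; incubation: 1 h adhesion, overnight exposure; detection: fluorescence after three HBSS washes, excitation 485 nm, emission 525 nm; measure: fibronectin deposition inhibition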
Rtt109 Vps75 = inhibitors of Candida albicans Rtt109/Vps75 histone acetyltransferase. AID 540336. inhibition, % at 34.9 µM. hit rate 0.16% among 330,000. purified Rtt109/Vps75, ThioGlo CoA-SH fluorescence, 4 h. Q5AAJ8;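 active = inhibition of at least 50% in every replicate; inconclusive = best replicate reaches 50% inhibition but some replicates fall short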
Target sequence (Q5AAJ8 whole entry, looked up): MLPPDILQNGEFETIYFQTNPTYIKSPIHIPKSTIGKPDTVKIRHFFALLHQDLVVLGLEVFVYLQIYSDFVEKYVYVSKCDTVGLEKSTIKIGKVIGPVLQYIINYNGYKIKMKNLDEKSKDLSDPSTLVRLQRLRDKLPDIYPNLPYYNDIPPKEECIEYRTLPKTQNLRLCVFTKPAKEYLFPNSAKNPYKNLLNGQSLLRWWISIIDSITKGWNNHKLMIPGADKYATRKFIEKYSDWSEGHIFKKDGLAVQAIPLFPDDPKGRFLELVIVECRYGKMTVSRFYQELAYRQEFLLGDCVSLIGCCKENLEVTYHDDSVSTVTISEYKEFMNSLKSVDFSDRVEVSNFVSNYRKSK
PglD inh = blocks C. jejuni PglD acetyltransferase activity; AID 602405; purified PglD enzyme, DTNB colorimetric CoA detection; inhibition, % at 12.5 µM; hit rate 0.098% among 360,000; in the data active = inhibition above about 16%, passing the limit was not always enough; inconclusive = no clear call, values can overlap the other calls
CSC inhib = cancer stem cell inhibition; cancer stem cell-like cells viability, luminescence; hit rate 1.1% among 300,000; inhibition, % at 7.5 µM; in the data active = inhibition above about 75%; inconclusive = no clear call, values can overlap the other calls; tested in HMLE shEcad cells
PfHsp90 set2 = growth inhibition of yeast expressing Plasmodium Hsp90; AID 504621; inhibition, % at 9.4 µM; S. cerevisiae expressing PfHsp90, BacTiter-Glo ATP, 48 h; yeast lacking PDR1 and PDR3 efflux regulators; hit rate 0.32% among 310,000;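 active = every replicate shows inhibition above about 80%, whatever the replicate mean, limit read from the data; inconclusive = mean inhibition reaches the set limit but some replicate falls short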;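 note: 0% = DMSO neutral controls and 100% = 20 µM radicicol positive controls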
SKKanGAS inh = SKKanGAS growth inhibition | hit rate 1.3% among 300,000 | inhibition, % at 7.5 µM | S. pyogenes SKKanGAS, kanamycin growth, BacTiter-Glo, 6 h | AID 1662;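 active = mean replicate score, as percent of positive control median, at least 50; inconclusive = mean below 50 but one replicate at or above 50; inactive = mean and every replicate below 50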;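 note: strain carries kanamycin resistance gene driven by streptokinase promoter and grows in 40 µg/ml kanamycin; loss of luminescence reflects streptokinase promoter inhibition or plain growth inhibition; 0% = median of DMSO wells and 100% = positive control at its reference dose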
Numbers without * were called inactive. Hits are enriched below; roughly 1.7% of the tested compounds scored in any of these assays.

What do the screens show for `COc1ccc(-c2nc(CCl)cs2)cc1`?
FN deposition inh: 1.2; Rtt109 Vps75: 4.9; CSC inhib: 3.1; PfHsp90 set2: 24.6; SKKanGAS inh: 0.9

How did Cc1ccccc1OCCCCc1c(C)n[nH]c1C do in these assays?
Rtt109 Vps75: 4.0; PglD inh: 1.6; CSC inhib: 5.2; SKKanGAS inh: 94.5*

How did O=C(N[C@H]1CC[C@H](CCNS(=O)(=O)c2ccc(F)cc2)O[C@H]1CO)C1CCOCC1 do in these assays?
PglD inh: 0.6

Results for N=c1c2c(ncn1Cc1ccco1)Oc1ccc3ccccc3c1C2c1ccccc1 (centres undefined) ?
FN deposition inh: -2.5; Rtt109 Vps75: 2.7; CSC inhib: 102.1*; PfHsp90 set2: -33.1; SKKanGAS inh: 22.7

Results for Cc1cc(O)c(C(C)C)cc1N=Nc1ccccc1C(=O)O ?
FN deposition inh: 8.5; Rtt109 Vps75: 9.7; PglD inh: -5.0; CSC inhib: 26.0; PfHsp90 set2: -2.9; SKKanGAS inh: 4.0

Results for O=c1c2cc(F)ccc2sn1-c1ccccc1 ?
FN deposition inh: 24.2; Rtt109 Vps75: 132.3*; PglD inh: 19.4; CSC inhib: 31.6; PfHsp90 set2: -7.3

Results for COc1ccc2oc(C(=O)Nc3nc(-c4ccccn4)cs3)c(C)c2c1 ?
FN deposition inh: -2.9; Rtt109 Vps75: -11.0; CSC inhib: 30.2; PfHsp90 set2: 2.3; SKKanGAS inh: 84.5*

How did O=C(Nc1nnc(-c2ccc(Cl)cc2)o1)c1nc2ccccc2s1 do in these assays?
FN deposition inh: 22.5; Rtt109 Vps75: 5.9; PglD inh: -1.2; CSC inhib: 98.8*; PfHsp90 set2: -37.2; SKKanGAS inh: 94.2*

What do the screens show for `CC(=O)Nc1cccc(-c2ccnc3c2CC(C)(C(=O)Nc2cccc(C(F)(F)F)c2)O3)c1` (centres undefined)?
FN deposition inh: 30.4*; PglD inh: -0.8

What do the screens show for `O=C(O)c1cccc(N/N=C/c2cc(Br)cc(Br)c2O)c1`?
FN deposition inh: -2.6; Rtt109 Vps75: 18.1; PglD inh: 3.2; CSC inhib: -3.2; PfHsp90 set2: 110.2*; SKKanGAS inh: -13.8

What do the screens show for `Cc1cccc(N(C)S(=O)(=O)c2ccc(-c3cnc(C4CC4)o3)cc2)c1`?
FN deposition inh: -35.6; Rtt109 Vps75: -3.6; PglD inh: 2.3; CSC inhib: 77.5*; PfHsp90 set2: -47.1; SKKanGAS inh: 2.4

How did CO[C@@H]1CN(C)C(=O)c2ccc(NC(=O)C3CCCC3)cc2OC[C@H](C)N(C(C)=O)C[C@H]1C do in these assays?
FN deposition inh: -5.1; PglD inh: -1.0

How did C/C=C/c1ccc2c(c1)O[C@H](CN(C)C(=O)C1CCOCC1)[C@H](C)CN([C@@H](C)CO)S2(=O)=O do in these assays?
FN deposition inh: 7.1; PglD inh: -2.4

How did COc1ccc(C2C(O)C(c3c[nH]c4ccccc34)=NN2C(=O)CCl)cc1 (centres undefined) do in these assays?
FN deposition inh: 1.9; Rtt109 Vps75: 21.3; PglD inh: -2.9; CSC inhib: 109.1*; PfHsp90 set2: -2.2; SKKanGAS inh: 5.2

How did O=C(Oc1ccc(-c2cnc3ccccc3n2)cc1)c1cccc([N+](=O)[O-])c1 do in these assays?
Rtt109 Vps75: -2.3; CSC inhib: -5.6; PfHsp90 set2: 11.5; SKKanGAS inh: 8.0

Results for C[C@@H]1CN([C@@H](C)CO)C(=O)Cc2cc(NS(=O)(=O)c3cccs3)ccc2O[C@H]1CN(C)C(=O)Nc1ccccc1 ?
PglD inh: 3.3

Results for CCOC(=O)c1cc([N+](=O)[O-])cc([N+](=O)[O-])c1Sc1ncnc2nc[nH]c12 ?
FN deposition inh: 1.5; Rtt109 Vps75: 3.2; PfHsp90 set2: 106.8*

How did CCC(=O)OC1(C)C(=O)C2=COC(c3ccc(OC)cc3)=CC2=C(Br)C1=O (centres undefined) do in these assays?
FN deposition inh: -9.3; Rtt109 Vps75: 2.5; PglD inh: -2.7; CSC inhib: -0.7; PfHsp90 set2: 112.8*; SKKanGAS inh: 12.3

How did O=C(N/N=C/c1cc(Br)cc([N+](=O)[O-])c1O)c1ccc(NC(=O)c2ccc(F)cc2)cc1 do in these assays?
FN deposition inh: 2.0; Rtt109 Vps75: -1.1; PglD inh: 1.9; CSC inhib: 41.7; PfHsp90 set2: 5.0; SKKanGAS inh: 58.5*

Results for COc1ccc(-c2coc3c(C)c4oc(=O)c(CCC(=O)O)c(C)c4cc23)cc1 ?
Rtt109 Vps75: 1.4; PglD inh: 4.6; PfHsp90 set2: 30.4; SKKanGAS inh: 53.2*

What do the screens show for `O=C(N[C@H]1CC[C@H](CCn2cc(C3CCCC3)nn2)O[C@H]1CO)c1cccnc1`?
FN deposition inh: 1.3

What do the screens show for `NS(=O)(=O)c1cccc(NC(=O)COC(=O)c2cc(-c3ccc(Cl)cc3)nc3ccccc23)c1`?
FN deposition inh: -5.8; Rtt109 Vps75: 1.6; PglD inh: 0.6; CSC inhib: 17.1; PfHsp90 set2: -12.1; SKKanGAS inh: 91.2*

What do the screens show for `CO[C@H]1CN(C)C(=O)c2cc(NC(=O)c3cccc(F)c3)ccc2OC[C@@H](C)N(C(C)=O)C[C@H]1C`?
FN deposition inh: 6.7

How did C=CCn1nc(-c2ccccc2)c(N2CCCCC2)cc1=O do in these assays?
FN deposition inh: 13.0; Rtt109 Vps75: 9.0; CSC inhib: 14.8; PfHsp90 set2: 2.0; SKKanGAS inh: -8.7

How did COc1cccc(Nc2c3c(nc4c(-c5ccccc5)c(C)nn24)CCC3)c1 do in these assays?
FN deposition inh: -6.9; Rtt109 Vps75: -10.8; CSC inhib: 8.0; PfHsp90 set2: -1.2; SKKanGAS inh: 77.8*

How did CCSc1n[nH]c2nc3c(c(=O)n12)C1(CCCC1)Cc1ccccc1-3 do in these assays?
Rtt109 Vps75: -6.9; PglD inh: 1.1; CSC inhib: 4.3; PfHsp90 set2: -10.7; SKKanGAS inh: 65.0*

How did C[C@@H]1CN([C@H](C)CO)C(=O)c2cc(C3=CCCCC3)cnc2O[C@@H]1CN(C)Cc1ccc(C(=O)O)cc1 do in these assays?
FN deposition inh: -9.9; PglD inh: 0.3

How did O=C(Cc1cccnc1)N1CC(=O)N2[C@H](CO)[C@H](c3ccc(C#CC4CC4)cc3)[C@@H]2C1 do in these assays?
FN deposition inh: -7.8

How did CCOc1ccc(-c2nnc3ccc(SCC(=O)N4CCCCC4)nn23)cc1 do in these assays?
FN deposition inh: 1.9; Rtt109 Vps75: 6.3; PglD inh: 0.9; CSC inhib: -5.2; PfHsp90 set2: -0.7; SKKanGAS inh: 3.5

How did C[C@H]1CN([C@@H](C)CO)C(=O)c2ccccc2-c2ccccc2CO[C@@H]1CN(C)C(=O)Cc1ccccc1 do in these assays?
FN deposition inh: -13.9; PglD inh: -2.0

What do the screens show for `O=S(=O)(NCC[C@H]1CC[C@H](NS(=O)(=O)c2ccccc2Cl)[C@@H](CO)O1)c1ccc(F)cc1`?
PglD inh: -1.1

Results for CCCCNS(=O)(=O)c1ccc(NC(=O)Cc2ccccc2[N+](=O)[O-])cc1 ?
FN deposition inh: 3.2; Rtt109 Vps75: 53.0*; CSC inhib: 15.6; PfHsp90 set2: -12.3; SKKanGAS inh: -28.9
